Measured values reported in article PMC8320079 (ACS Omega, 2021).
Several values for one entry are separate records, joined by “and”; a condition that tells them apart may be missing. Equal values may be shown once.

Assays:
[1] = test system: Dalton's lymphoma (DL) cells; experiment: MTT-based cell viability assay, DL cells; conditions: for SI PBMC/DL: selectivity index IC50 (PBMC)/IC50 (DL); for IC50: DL cells, MTT, 24 h, mean ± S.D.
Summary of the method: (§1)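 Test compound dilutions in PBS (pH 7.4), 0 and 0.01–100 μM, applied for 24 h. DL cells were grown in RPMI-1640 with 10% FBS and antibiotics at 37 °C, 5% CO2, and subcultured at 80% confluency. Formazan was read at 570 nm. IC50 came from a four-parameter nonlinear fit of % cytotoxicity versus log concentration. Cisplatin reference; mean ± S.D., n = 3. SI = IC50(PBMC)/IC50(DL or EAC); PBMCs were tested at 0.01–400 μM.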

[2] = test system: Ehrlich ascites carcinoma (EAC) cells; experiment: MTT-based cell viability assay, EAC cells; conditions: for SI PBMC/EAC: selectivity index IC50 (PBMC)/IC50 (EAC); for IC50: EAC cells, MTT, 24 h, mean ± S.D.
Summary of the method: as §1

[3] = test system: peripheral blood mononuclear cells (PBMCs); experiment: MTT-based cell viability assay, normal cells; conditions: for IC50: PBMCs (normal cells), 24 h, mean ± S.D.
Summary of the method: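 Nontumorigenic PBMCs were exposed 24 h to test compound at 0 and 0.01–400 μM in PBS (pH 7.4), using the same culture and dosing conditions as the tumour lines. MTT formazan was read at 570 nm. Percent cytotoxicity was plotted against log concentration, and IC50 taken from a nonlinear fit (bottom and top asymptotes, centre, Hill slope). Cisplatin reference; mean ± S.D.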

DL cell line = experiment: Apoptosis, AO/EB dual staining, DL cells; assay type: cell-based; conditions: 24 h
EAC cell line = experiment: Apoptosis, AO/EB dual staining, EAC cells; assay type: cell-based; conditions: 24 h
Summary of the method: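 Cells (1 × 10^6) exposed 24 h to test compound at 0.01, 0.1, 0.5, 1, 5 and 10 μM; washed twice with PBS (pH 7.4); stained 5 min in a dark cold room with acridine orange and ethidium bromide, 100 μg/mL each in PBS. Fluorescence microscopy in three replicates, about 1000 cells counted per group; orange/red nuclei scored as apoptotic (%). Cisplatin reference; mean ± S.D., n = 3, one-way ANOVA.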

[4] = DMSO-d6 stability study by 31P{1H} and 1H NMR; assay type: physicochemical; conditions: for stability over time in DMSO-d6: 31P{1H} and 1H NMR at time intervals over 6 h
[5] = Solubility noted as property of the isolated complex; assay type: physicochemical; conditions: qualitative

Cc1ccc(C(C)C)cc1.[Cl][Os-]([Cl])[P+](c1ccccc1)(c1ccccc1)c1ccccc1 [Compound 3, [OsCl2(η^6-p-cymene)(PPh3)]]
SI PBMC/DL [1]: 1.33 | SI PBMC/EAC [2]: 1.22 | IC50 [3]: 149.9 ± 1.2 µM

Cc1ccc(C(C)C)cc1.[Cl][Ge-]([Cl])[Cl].[Cl][Os-]1[P+](c2ccccc2)(c2ccccc2)C[P+]1(c1ccccc1)c1ccccc1 [Compound 8, [OsCl(η^6-p-cymene)(κ^2-dppm)]^+GeCl3^–]
IC50 [1]: 8.3 ± 0.05 µM | SI PBMC/DL [1]: 19.42 | IC50 [2]: 18.2 ± 0.05 µM | SI PBMC/EAC [2]: 8.86 | cytotoxicity in normal cells, in words ([3]; PBMCs): negligible cytotoxicity | IC50 [3]: 161 ± 2.8 µM | apoptosis-inducing ability (DL cell line): stronger apoptosis-inducing ability than the rest of the tested compounds | apoptosis-inducing ability (EAC cell line): inducing apoptotic cell death | stability over time in DMSO-d6 [4]: some decomposition of the complex occurs | stability in DMSO (properties line of the synthesis) [4]: somewhat stable in DMSO | solubility in DMSO [5]: sparingly soluble

Cc1ccc(C(C)C)cc1.[Cl][Os-]1[P+](c2ccccc2)(c2ccccc2)C[P+]1(c1ccccc1)c1ccccc1.[Cl][Sn-]([Cl])[Cl] [Compound 10, [OsCl(η^6-p-cymene)(κ^2-dppm)]^+SnCl3^–]
IC50 [1]: 15.8 ± 0.05 µM | SI PBMC/DL [1]: 9.18 | IC50 [2]: 21.4 ± 0.57 µM | SI PBMC/EAC [2]: 6.78 | IC50 [3]: 145 ± 1.8 µM | stability over time in DMSO-d6 [4]: stable in DMSO-d6 for as long as 6 h | stability in DMSO (properties line of the synthesis) [4]: stable in DMSO | solubility in DMSO [5]: readily soluble

N.N.[Cl][Pt][Cl] [cisplatin, reference compound]
IC50 [1]: 0.19 ± 0.07 µM | SI PBMC/DL [1]: 79.2 and 79.15 | IC50 [2]: 0.37 ± 0.1 µM | SI PBMC/EAC [2]: 40.64 | IC50 [3]: 15.04 ± 0.05 µM

[OsCl(η^6-p-cymene)(PPh3)(GeCl3)] [Compound 7]
IC50 [1]: 93 ± 2.8 µM | SI PBMC/DL [1]: 4.28 | SI PBMC/EAC [2]: 3.83 | IC50 [3]: 397.6 ± 3.5 µM | stability over time in DMSO-d6 [4]: somewhat less stable in DMSO-d6 | stability in DMSO (properties line of the synthesis) [4]: unstable in DMSO | solubility in DMSO [5]: sparingly soluble

[OsCl(η^6-p-cymene)(PPh3)(SnCl3)] [Compound 11]
IC50 [1]: 63.7 ± 1.3 µM | SI PBMC/DL [1]: 6.72 | IC50 [2]: 87.3 ± 1.6 µM | SI PBMC/EAC [2]: 4.90 | solubility in DMSO [5]: soluble in DMSO
